Results from ChEMBL document CHEMBL1126564, “Synthesis and antimicrobial evaluation of a series of 7-[3-amino (or aminomethyl)-4-aryl (or cyclopropyl)-1-pyrrolidinyl]-4-quinolone- and -1,8-naphthyridone-3-carboxylic acids” (1993).
In brackets after ≈: the same amount, converted by molar mass.

What was measured:
Type in all cases: functional
[1] = tested on: Klebsiella pneumoniae; assay: Minimum inhibitory concentration against Klebsiella pneumoniae MGH-2
Procedure, shortened: (§1)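 Standard microdilution method against a panel of five Gram-negative and five Gram-positive bacterial strains. The MIC (µg/mL) was recorded for each strain.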

[2] = tested on: Escherichia coli; assay: Minimum inhibitory concentration against Escherichia coli Vogel; procedure, shortened: as §1
[3] = tested on: Pseudomonas aeruginosa; assay: Minimum inhibitory concentration against Pseudomonas aeruginosa UI-18; procedure, shortened: as §1
[4] = tested on: Mus musculus; assay: Median protective dose determined in acute lethal system infection caused by Escherichia coli vogel in CD-1 mice (single dose sc); conditions: read-out: PD50
Procedure, shortened: (§2)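 Acute lethal systemic infection in female Charles River CD-1 mice; compound given once, orally (po) or subcutaneously (sc), at the time of challenge. Median protective dose (PD50, mg/kg) derived from survival.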

[5] = species on record: Mus musculus; assay: Median protective dose determined in acute lethal system infection caused by Escherichia coli vogel in CD-1 mice (single dose perorally); conditions: po, read-out: PD50; procedure, shortened: as §2
[6] = tested on: Streptococcus pyogenes; assay: Minimum inhibitory concentration against Streptococcus pyogenes C-203; procedure, shortened: as §1
[7] = tested on: Streptococcus pneumoniae; assay: Minimum inhibitory concentration against Streptococcus pneumoniae SV-1; procedure, shortened: as §1
[8] = tested on: Staphylococcus aureus; assay: Minimum inhibitory concentration against Staphylococcus aureus H-228; procedure, shortened: as §1
[9] = tested on: Staphylococcus aureus; assay: Minimum inhibitory concentration against Staphylococcus aureus UC-76; procedure, shortened: as §1
[10] = tested on: Enterobacter cloacae; assay: Minimum inhibitory concentration against […] MA-2646; procedure, shortened: as §1
[11] = tested on: Enterococcus faecalis; assay: Minimum inhibitory concentration against […] MGH-2; procedure, shortened: as §1
[12] = tested on: Providencia rettgeri; assay: Minimum inhibitory concentration against Providencia rettgeri M-1771; procedure, shortened: as §1
[13] = tested on: Mus musculus; assay: Median protective dose determined in acute lethal system infection caused by Streptococcus pyogenes C-203 in CD-1 mice (single dose sc); conditions: read-out: PD50; procedure, shortened: as §2
[14] = species on record: Mus musculus; assay: Median protective dose determined in acute lethal system infection caused by Streptococcus pyogenes C-203 in CD-1 mice (single dose perorally); conditions: po, read-out: PD50; procedure, shortened: as §2
[15] = Klebsiella pneumoniae, read-out: MIC
[16] = Escherichia coli, read-out: MIC
[17] = Pseudomonas aeruginosa, read-out: MIC
[18] = Streptococcus pyogenes, read-out: MIC
[19] = Streptococcus pneumoniae, read-out: MIC
[20] = Staphylococcus aureus, read-out: MIC
[21] = Enterobacter cloacae, read-out: MIC
[22] = Enterococcus faecalis, read-out: MIC
[23] = Providencia rettgeri, read-out: MIC

Row | SMILES | MIC [1, 15] | MIC [2, 16] | MIC [3, 17] | ED50 [4] | ED50 [5] | MIC [6, 18] | MIC [7, 19] | MIC [8, 20] | MIC [9, 20] | MIC [10, 21] | MIC [11, 22] | MIC [12, 23] | ED50 [13] | ED50 [14] | also measured
1 | NC1CN(c2nc3c(cc2F)c(=O)c(C(=O)O)cn3C2CC2)CC1c1ccccc1 (stereo not drawn) | 0.2 µg/mL (≈ 0.49 µM) | 0.1 µg/mL (≈ 0.245 µM) | 1.6 µg/mL (≈ 3.92 µM) | 6.5 mg/kg | 11 mg/kg | 0.2 µg/mL (≈ 0.49 µM) | 0.1 µg/mL (≈ 0.245 µM) | 0.1 µg/mL (≈ 0.245 µM) | 0.05 µg/mL (≈ 0.122 µM) | 0.1 µg/mL (≈ 0.245 µM) | 0.2 µg/mL (≈ 0.49 µM) | 0.4 µg/mL (≈ 0.979 µM) |  |  | 
2 | COc1ccccc1C1CN(c2nc3c(cc2F)c(=O)c(C(=O)O)cn3C2CC2)CC1N (stereo in doubt) |  |  |  | 28 mg/kg | 37 mg/kg |  |  |  |  |  |  |  | 22 mg/kg | 44 mg/kg | MIC [1]: 0.4 µg/mL (≈ 0.912 µM); MIC [2]: 0.2 µg/mL (≈ 0.456 µM); MIC [3]: 3.1 µg/mL (≈ 7.07 µM); MIC [6]: 0.2 µg/mL (≈ 0.456 µM); MIC [7]: 0.1 µg/mL (≈ 0.228 µM); MIC [8]: 0.1 µg/mL (≈ 0.228 µM); MIC [9]: 0.05 µg/mL (≈ 0.114 µM); MIC [10]: 0.2 µg/mL (≈ 0.456 µM); MIC [11]: 0.2 µg/mL (≈ 0.456 µM); MIC [12]: 0.8 µg/mL (≈ 1.82 µM)
3 | NCC1CN(c2c(F)cc3c(=O)c(C(=O)O)cn(C4CC4)c3c2F)CC1c1ccccc1 (trans isomer) | 0.05 µg/mL (≈ 0.114 µM) | 0.05 µg/mL (≈ 0.114 µM) | 0.8 µg/mL (≈ 1.82 µM) |  |  | 0.013 µg/mL (≈ 0.0296 µM) | 0.013 µg/mL (≈ 0.0296 µM) | 0.013 µg/mL (≈ 0.0296 µM) | 0.003 µg/mL (≈ 0.00683 µM) | 0.05 µg/mL (≈ 0.114 µM) | 0.013 µg/mL (≈ 0.0296 µM) | 0.1 µg/mL (≈ 0.228 µM) | 1.6 mg/kg | 10 mg/kg | 
4 | Nc1ccc(C2CN(c3c(F)cc4c(=O)c(C(=O)O)cn(C5CC5)c4c3F)CC2N)cc1 (trans isomer) | 0.1 µg/mL (≈ 0.227 µM) | 0.05 µg/mL (≈ 0.114 µM) | 0.8 µg/mL (≈ 1.82 µM) | 1.6 mg/kg | 10 mg/kg | 0.1 µg/mL (≈ 0.227 µM) | 0.1 µg/mL (≈ 0.227 µM) | 0.1 µg/mL (≈ 0.227 µM) | 0.025 µg/mL (≈ 0.0568 µM) | 0.05 µg/mL (≈ 0.114 µM) | 0.1 µg/mL (≈ 0.227 µM) | 0.2 µg/mL (≈ 0.454 µM) |  |  | 
5 | NCC1CN(c2nc3c(cc2F)c(=O)c(C(=O)O)cn3C2CC2)CC1c1ccco1 (trans isomer) | 0.1 µg/mL (≈ 0.242 µM) | 0.1 µg/mL (≈ 0.242 µM) | 0.4 µg/mL (≈ 0.97 µM) |  |  | 0.05 µg/mL (≈ 0.121 µM) | 0.025 µg/mL (≈ 0.0606 µM) | 0.05 µg/mL (≈ 0.121 µM) | 0.013 µg/mL (≈ 0.0315 µM) | 0.2 µg/mL (≈ 0.485 µM) | 0.05 µg/mL (≈ 0.121 µM) | 0.2 µg/mL (≈ 0.485 µM) | 4.2 mg/kg | 36 mg/kg | 
6 | CC(C)c1ccc(C2CN(c3c(F)cc4c(=O)c(C(=O)O)cn(C5CC5)c4c3F)CC2N)cc1 (trans isomer) | 0.4 µg/mL (≈ 0.856 µM) | 0.4 µg/mL (≈ 0.856 µM) | 3.1 µg/mL (≈ 6.63 µM) |  |  | 0.2 µg/mL (≈ 0.428 µM) | 0.2 µg/mL (≈ 0.428 µM) | 0.05 µg/mL (≈ 0.107 µM) | 0.025 µg/mL (≈ 0.0535 µM) | 0.4 µg/mL (≈ 0.856 µM) | 0.2 µg/mL (≈ 0.428 µM) | 0.4 µg/mL (≈ 0.856 µM) | 90 mg/kg | 100 mg/kg | 
7 | NCC1CN(c2nc3c(cc2F)c(=O)c(C(=O)O)cn3C2CC2)CC1c1ccccc1 (trans isomer) | 0.05 µg/mL (≈ 0.118 µM) | 0.05 µg/mL (≈ 0.118 µM) | 0.8 µg/mL (≈ 1.89 µM) |  |  | 0.025 µg/mL (≈ 0.0592 µM) | 0.013 µg/mL (≈ 0.0308 µM) | 0.025 µg/mL (≈ 0.0592 µM) | 0.006 µg/mL (≈ 0.0142 µM) | 0.05 µg/mL (≈ 0.118 µM) | 0.025 µg/mL (≈ 0.0592 µM) | 0.1 µg/mL (≈ 0.237 µM) | 4.5 mg/kg | 27 mg/kg | 
8 | NC1CN(c2c(F)cc3c(=O)c(C(=O)O)cn(C4CC4)c3c2F)CC1c1ccc(F)cc1 (trans isomer) | 0.1 µg/mL (≈ 0.226 µM) | 0.1 µg/mL (≈ 0.226 µM) | 1.6 µg/mL (≈ 3.61 µM) |  |  | 0.1 µg/mL (≈ 0.226 µM) | 0.1 µg/mL (≈ 0.226 µM) | 0.025 µg/mL (≈ 0.0564 µM) | 0.013 µg/mL (≈ 0.0293 µM) | 0.1 µg/mL (≈ 0.226 µM) | 0.1 µg/mL (≈ 0.226 µM) | 0.2 µg/mL (≈ 0.451 µM) | 40 mg/kg | 44 mg/kg | 
9 | Nc1ccc(C2CN(c3nc4c(cc3F)c(=O)c(C(=O)O)cn4C3CC3)CC2N)cc1 (trans isomer) | 0.2 µg/mL (≈ 0.472 µM) | 0.1 µg/mL (≈ 0.236 µM) | 1.6 µg/mL (≈ 3.78 µM) | 3.1 mg/kg | 24 mg/kg | 0.2 µg/mL (≈ 0.472 µM) | 0.2 µg/mL (≈ 0.472 µM) | 0.2 µg/mL (≈ 0.472 µM) | 0.05 µg/mL (≈ 0.118 µM) | 0.1 µg/mL (≈ 0.236 µM) | 0.2 µg/mL (≈ 0.472 µM) | 0.4 µg/mL (≈ 0.945 µM) |  |  | 
10 | NC1CN(c2c(F)cc3c(=O)c(C(=O)O)cn(C4CC4)c3c2F)CC1c1ccc(O)cc1 (trans isomer) | 0.1 µg/mL (≈ 0.227 µM) | 0.1 µg/mL (≈ 0.227 µM) | 1.6 µg/mL (≈ 3.62 µM) | 50 mg/kg | 100 mg/kg | 0.1 µg/mL (≈ 0.227 µM) | 0.1 µg/mL (≈ 0.227 µM) | 0.1 µg/mL (≈ 0.227 µM) | 0.025 µg/mL (≈ 0.0566 µM) | 0.1 µg/mL (≈ 0.227 µM) | 0.1 µg/mL (≈ 0.227 µM) | 0.2 µg/mL (≈ 0.453 µM) |  |  | 
11 | NC1CN(c2c(F)cc3c(=O)c(C(=O)O)cn(C4CC4)c3c2F)CC1c1ccccc1 (trans isomer) | 0.05 µg/mL (≈ 0.118 µM) | 0.025 µg/mL (≈ 0.0588 µM) | 0.8 µg/mL (≈ 1.88 µM) | 7 mg/kg | 15.5 mg/kg | 0.1 µg/mL (≈ 0.235 µM) | 0.1 µg/mL (≈ 0.235 µM) | 0.025 µg/mL (≈ 0.0588 µM) | 0.013 µg/mL (≈ 0.0306 µM) | 0.025 µg/mL (≈ 0.0588 µM) | 0.1 µg/mL (≈ 0.235 µM) | 0.1 µg/mL (≈ 0.235 µM) | 1.6 mg/kg | 10 mg/kg | 
12 | NC1CN(c2nc3c(cc2F)c(=O)c(C(=O)O)cn3C2CC2)CC1c1ccc(F)cc1 (trans isomer) | 0.2 µg/mL (≈ 0.469 µM) | 0.1 µg/mL (≈ 0.235 µM) | 1.6 µg/mL (≈ 3.75 µM) | 9 mg/kg | 18 mg/kg | 0.2 µg/mL (≈ 0.469 µM) | 0.2 µg/mL (≈ 0.469 µM) | 0.1 µg/mL (≈ 0.235 µM) | 0.025 µg/mL (≈ 0.0586 µM) | 0.1 µg/mL (≈ 0.235 µM) | 0.1 µg/mL (≈ 0.235 µM) | 0.4 µg/mL (≈ 0.938 µM) |  |  | 
